Reference: ChEMBL document CHEMBL3352191, “Synthesis of sulfonamides with effective inhibitory action against Porphyromonas gingivalis γ-carbonic anhydrase” (Bioorg Med Chem Lett, 2014)

Assay: Inhibition of Porphyromonas gingivalis gamma-carbonic anhydrase expressed in Escherichia coli preincubated for 15 mins by stopped flow CO2 hydration assay
Procedure, shortened: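 CO2 hydration followed by stopped-flow with phenol red (0.2 mM) read at 557 nm. Buffer was 20 mM Hepes pH 7.4 with 20 mM NaBF4 for ionic strength, and CO2 was 1.7–17 mM. Initial rates came from ≥6 traces of the first 5–10% of reaction over 10–100 s, with uncatalyzed rate subtracted. Inhibitor was diluted in water from 10 mM stock and preincubated with enzyme 15 min at rt. KI came from nonlinear least squares plus Cheng–Prusoff, mean of ≥3 determinations.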

Row | SMILES | Ki [nM]
1 | CC(=O)NC(CCCCNC(=O)OC(C)(C)C)C(=O)Nc1cccc(S(N)(=O)=O)c1 (stereo not given) | 54.2
2 | CC(C)(C)OC(=O)NCCCC(=O)NCc1ccc(S(N)(=O)=O)cc1 | 490
3 | CC(C)(C)OC(=O)NCCCC(=O)NCCc1ccc(S(N)(=O)=O)cc1 | 233
4 | NCCCC(=O)NCc1ccc(S(N)(=O)=O)cc1 | 42.7
5 | NCCCC(=O)NCCc1ccc(S(N)(=O)=O)cc1 | 65.9
6 | CC(C)(C)OC(=O)/N=C(\NCCCC(=O)NCc1ccc(S(N)(=O)=O)cc1)NC(=O)OC(C)(C)C | 74
7 | CC(C)(C)OC(=O)/N=C(\NCCCC(=O)NCCc1ccc(S(N)(=O)=O)cc1)NC(=O)OC(C)(C)C | 90.6
8 | N=C(N)NCCCC(=O)NCc1ccc(S(N)(=O)=O)cc1 | 887
9 | N=C(N)NCCCC(=O)NCCc1ccc(S(N)(=O)=O)cc1 | 40.1
10 | CC(=O)NC(CCCCNC(=O)OC(C)(C)C)C(=O)NCc1ccc(S(N)(=O)=O)cc1 (stereo not given) | 89
11 | CC(=O)NC(CCCCNC(=O)OC(C)(C)C)C(=O)NCCc1ccc(S(N)(=O)=O)cc1 (stereo not given) | 312
12 | CC(=O)NC(CCCCN)C(=O)NCc1ccc(S(N)(=O)=O)cc1 (stereo not given) | 74.1
13 | CC(=O)NC(CCCCN)C(=O)NCCc1ccc(S(N)(=O)=O)cc1 (stereo not given) | 70.5
14 | CC(=O)NC(CCCCN/C(=N/C(=O)OC(C)(C)C)NC(=O)OC(C)(C)C)C(=O)NCc1ccc(S(N)(=O)=O)cc1 (stereo not given) | 77.6
15 | CC(=O)NC(CCCCN/C(=N/C(=O)OC(C)(C)C)NC(=O)OC(C)(C)C)C(=O)NCCc1ccc(S(N)(=O)=O)cc1 (stereo not given) | 60.8
16 | CC(=O)NC(CCCCNC(=N)N)C(=O)NCc1ccc(S(N)(=O)=O)cc1 (stereo not given) | 80.7
17 | CC(=O)NC(CCCCNC(=N)N)C(=O)NCCc1ccc(S(N)(=O)=O)cc1 (stereo not given) | 370
18 | CC(C)(C)OC(=O)NCCCC(=O)Nc1cccc(S(N)(=O)=O)c1 | 1240
19 | CC(C)(C)OC(=O)NCCCC(=O)Nc1ccc(S(N)(=O)=O)cc1 | 56
20 | COC(=O)C(CCCCNC(=O)OCc1ccccc1)NC(=O)c1ccc(S(N)(=O)=O)cc1 (stereo not given) | 85.4
